Reference: ChEMBL document CHEMBL1147539, “Synthesis and biological evaluation of novel, selective, nonsteroidal glucocorticoid receptor antagonists” (Bioorg Med Chem Lett, 2004)
pIC50: −log10 of the molar value.

Legend:
Glucocorticoid receptor [1] = target: T1, Glucocorticoid receptor (Homo sapiens, UniProt P04150); assay: Displacement of [3H]dexamethasone from human Glucocorticoid receptor (GR)
T1 sequence (P04150 whole entry): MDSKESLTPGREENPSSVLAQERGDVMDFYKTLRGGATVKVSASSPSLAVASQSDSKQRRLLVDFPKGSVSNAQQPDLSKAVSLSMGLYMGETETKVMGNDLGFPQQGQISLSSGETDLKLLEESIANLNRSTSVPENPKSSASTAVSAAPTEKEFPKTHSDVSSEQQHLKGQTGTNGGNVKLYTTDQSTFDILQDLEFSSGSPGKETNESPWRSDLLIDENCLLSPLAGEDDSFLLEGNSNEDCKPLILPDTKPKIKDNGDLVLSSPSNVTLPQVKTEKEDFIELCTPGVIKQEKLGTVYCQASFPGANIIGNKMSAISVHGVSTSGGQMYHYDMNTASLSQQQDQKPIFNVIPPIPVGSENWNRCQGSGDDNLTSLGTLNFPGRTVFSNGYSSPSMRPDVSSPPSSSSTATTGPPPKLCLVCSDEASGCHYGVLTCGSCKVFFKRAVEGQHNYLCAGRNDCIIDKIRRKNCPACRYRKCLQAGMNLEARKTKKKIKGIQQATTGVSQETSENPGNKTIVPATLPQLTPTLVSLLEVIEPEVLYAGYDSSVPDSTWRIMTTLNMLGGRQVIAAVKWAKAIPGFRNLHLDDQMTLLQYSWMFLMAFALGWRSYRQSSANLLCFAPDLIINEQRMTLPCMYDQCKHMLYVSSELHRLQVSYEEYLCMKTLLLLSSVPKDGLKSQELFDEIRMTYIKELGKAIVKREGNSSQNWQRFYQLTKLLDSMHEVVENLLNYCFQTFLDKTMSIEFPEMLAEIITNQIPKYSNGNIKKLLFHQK

Glucocorticoid receptor [2] = target: T1, Glucocorticoid receptor; assay: Effect on human Glucocorticoid receptor (GR) in a whole cell assay to measure functional cellular GR-antagonism (GRAF)
Estrogen receptor = target: T2, Estrogen receptor (Homo sapiens, UniProt P03372); assay: Displacement of [3H]estradiol from human estrogen receptor alpha
T2 sequence (P03372 whole entry): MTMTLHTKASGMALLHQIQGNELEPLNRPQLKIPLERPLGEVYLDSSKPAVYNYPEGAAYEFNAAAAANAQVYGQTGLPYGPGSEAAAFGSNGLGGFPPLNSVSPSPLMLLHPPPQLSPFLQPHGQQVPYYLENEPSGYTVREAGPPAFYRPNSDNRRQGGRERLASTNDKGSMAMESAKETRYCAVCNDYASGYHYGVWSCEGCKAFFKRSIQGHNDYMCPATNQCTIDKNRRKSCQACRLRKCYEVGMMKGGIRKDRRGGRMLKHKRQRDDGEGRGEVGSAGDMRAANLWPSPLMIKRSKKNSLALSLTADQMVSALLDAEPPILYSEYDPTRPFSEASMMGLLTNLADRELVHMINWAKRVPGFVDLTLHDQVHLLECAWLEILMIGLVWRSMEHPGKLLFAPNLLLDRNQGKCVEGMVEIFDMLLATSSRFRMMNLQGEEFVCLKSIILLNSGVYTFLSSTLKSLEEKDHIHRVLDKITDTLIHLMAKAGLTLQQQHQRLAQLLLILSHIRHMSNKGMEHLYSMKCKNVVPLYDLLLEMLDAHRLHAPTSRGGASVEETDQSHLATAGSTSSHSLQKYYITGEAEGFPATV
In short: (§1)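 Human steroid receptor (PR, MR, AR, ERα) binding measured by radioligand displacement, with IC50s determined in duplicate. Values without a range come from a single experiment, and values with a range are geometric means of repeat experiments.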

Glucocorticoid receptor [3] = target: T1, Glucocorticoid receptor; assay: Displacement of [3H]dexamethasone from human Glucocorticoid receptor (GR); Value ranges from 378-814 nM
[4] = target: T3, Mineralocorticoid receptor (Homo sapiens, UniProt P08235); assay: Displacement of [3H]aldosterone from human Mineralocorticoid receptor; in short: as §1
T3 sequence (P08235 whole entry): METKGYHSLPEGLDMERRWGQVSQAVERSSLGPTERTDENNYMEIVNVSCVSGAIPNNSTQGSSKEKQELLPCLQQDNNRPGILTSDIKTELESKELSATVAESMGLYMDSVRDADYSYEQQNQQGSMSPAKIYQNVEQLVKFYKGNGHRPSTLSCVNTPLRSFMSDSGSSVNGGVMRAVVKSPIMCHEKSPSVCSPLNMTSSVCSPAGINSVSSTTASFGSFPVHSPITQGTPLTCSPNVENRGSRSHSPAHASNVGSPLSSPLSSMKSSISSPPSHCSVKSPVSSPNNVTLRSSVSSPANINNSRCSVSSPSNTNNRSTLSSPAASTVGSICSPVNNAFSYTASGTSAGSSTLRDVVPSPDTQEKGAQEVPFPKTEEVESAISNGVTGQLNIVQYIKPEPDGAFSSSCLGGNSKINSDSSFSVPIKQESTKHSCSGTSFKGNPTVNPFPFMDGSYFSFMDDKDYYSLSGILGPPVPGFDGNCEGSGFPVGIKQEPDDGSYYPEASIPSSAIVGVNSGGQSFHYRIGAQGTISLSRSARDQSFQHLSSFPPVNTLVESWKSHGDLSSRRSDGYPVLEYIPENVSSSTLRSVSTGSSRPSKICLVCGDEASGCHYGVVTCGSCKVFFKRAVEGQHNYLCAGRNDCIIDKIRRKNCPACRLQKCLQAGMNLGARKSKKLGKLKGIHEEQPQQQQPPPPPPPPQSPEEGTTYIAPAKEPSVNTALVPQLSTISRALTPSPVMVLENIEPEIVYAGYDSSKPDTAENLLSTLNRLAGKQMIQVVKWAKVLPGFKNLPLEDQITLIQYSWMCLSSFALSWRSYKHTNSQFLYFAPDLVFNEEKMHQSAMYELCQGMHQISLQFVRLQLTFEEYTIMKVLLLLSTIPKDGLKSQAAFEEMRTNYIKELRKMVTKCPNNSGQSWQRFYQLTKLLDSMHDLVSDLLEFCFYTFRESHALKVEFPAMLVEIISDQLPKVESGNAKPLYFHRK

Progesterone receptor = target: T4, Progesterone receptor (Homo sapiens, UniProt P06401); assay: Displacement of [3H]progesterone from human Progesterone receptor; in short: as §1
T4 sequence (P06401 whole entry): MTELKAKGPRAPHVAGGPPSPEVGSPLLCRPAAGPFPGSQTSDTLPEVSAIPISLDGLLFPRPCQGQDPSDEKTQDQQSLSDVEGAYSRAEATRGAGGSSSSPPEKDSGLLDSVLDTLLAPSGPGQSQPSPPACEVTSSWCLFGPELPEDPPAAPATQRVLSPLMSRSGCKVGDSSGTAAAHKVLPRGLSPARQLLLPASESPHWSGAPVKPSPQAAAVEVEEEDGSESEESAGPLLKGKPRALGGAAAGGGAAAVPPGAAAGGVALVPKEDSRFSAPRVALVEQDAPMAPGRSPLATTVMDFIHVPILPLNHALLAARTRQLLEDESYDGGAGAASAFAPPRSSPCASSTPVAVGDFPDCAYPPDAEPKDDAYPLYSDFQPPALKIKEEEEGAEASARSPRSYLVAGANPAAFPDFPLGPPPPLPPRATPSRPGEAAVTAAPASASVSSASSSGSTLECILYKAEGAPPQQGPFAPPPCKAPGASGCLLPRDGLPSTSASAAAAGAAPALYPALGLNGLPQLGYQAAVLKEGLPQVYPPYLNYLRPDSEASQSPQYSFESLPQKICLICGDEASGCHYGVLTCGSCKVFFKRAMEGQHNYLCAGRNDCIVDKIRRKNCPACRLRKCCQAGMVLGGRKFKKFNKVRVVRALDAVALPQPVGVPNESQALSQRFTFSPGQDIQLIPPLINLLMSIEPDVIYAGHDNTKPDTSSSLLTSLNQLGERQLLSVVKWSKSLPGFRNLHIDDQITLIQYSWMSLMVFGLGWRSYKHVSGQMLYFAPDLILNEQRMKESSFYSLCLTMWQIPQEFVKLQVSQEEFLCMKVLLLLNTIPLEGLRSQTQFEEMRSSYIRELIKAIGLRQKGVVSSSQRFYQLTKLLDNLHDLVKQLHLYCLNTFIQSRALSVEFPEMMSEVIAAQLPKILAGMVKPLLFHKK

Androgen receptor = target: T5, Androgen receptor (Homo sapiens, UniProt P10275); assay: Displacement of [3H]mibolerone from human Androgen receptor
T5 sequence (P10275 whole entry): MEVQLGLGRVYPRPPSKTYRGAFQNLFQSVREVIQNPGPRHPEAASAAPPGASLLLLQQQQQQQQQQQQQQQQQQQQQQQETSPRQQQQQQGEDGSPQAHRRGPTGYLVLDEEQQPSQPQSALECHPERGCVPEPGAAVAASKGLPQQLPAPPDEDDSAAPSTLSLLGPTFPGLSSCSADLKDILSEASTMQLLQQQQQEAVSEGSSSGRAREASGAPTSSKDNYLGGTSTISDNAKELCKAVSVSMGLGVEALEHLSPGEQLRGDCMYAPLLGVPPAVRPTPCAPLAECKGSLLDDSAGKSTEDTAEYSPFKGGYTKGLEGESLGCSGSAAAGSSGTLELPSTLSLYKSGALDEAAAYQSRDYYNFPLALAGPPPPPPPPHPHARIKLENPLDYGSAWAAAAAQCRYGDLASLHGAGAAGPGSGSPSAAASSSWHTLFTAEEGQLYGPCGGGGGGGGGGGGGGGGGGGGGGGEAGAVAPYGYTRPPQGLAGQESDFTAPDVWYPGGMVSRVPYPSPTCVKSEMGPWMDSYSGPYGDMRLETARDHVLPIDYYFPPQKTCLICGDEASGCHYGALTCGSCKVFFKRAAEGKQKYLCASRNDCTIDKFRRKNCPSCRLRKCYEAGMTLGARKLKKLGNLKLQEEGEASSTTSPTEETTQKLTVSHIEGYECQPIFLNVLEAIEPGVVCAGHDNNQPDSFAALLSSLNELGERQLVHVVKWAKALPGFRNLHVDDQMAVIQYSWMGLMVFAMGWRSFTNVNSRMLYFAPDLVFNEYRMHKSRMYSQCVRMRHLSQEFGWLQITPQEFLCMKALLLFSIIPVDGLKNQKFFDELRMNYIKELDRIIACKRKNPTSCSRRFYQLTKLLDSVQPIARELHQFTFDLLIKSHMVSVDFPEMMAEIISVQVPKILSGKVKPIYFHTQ

Glucocorticoid receptor [5] = target: T1, Glucocorticoid receptor; assay: Displacement of [3H]dexamethasone from human Glucocorticoid receptor (GR); […]
Glucocorticoid receptor [6] = target: T1, Glucocorticoid receptor
Glucocorticoid receptor [7] = target: T1, Glucocorticoid receptor; remark: listed apart in the source
Glucocorticoid receptor [8] = target: T1, Glucocorticoid receptor; remark: listed apart in the source

Row | SMILES | pIC50 (Glucocorticoid receptor [1]) | pIC50 (Glucocorticoid receptor [2]) | further results
1 | CNc1cccc(C2Oc3cccc(OC)c3-c3ccc(NS(C)(=O)=O)cc32)c1 (stereo not given) | 7.64 | 6.74 | –
2 | CCCCCC1Oc2cccc(OC)c2-c2ccc(NS(C)(=O)=O)cc21 (stereo not given) | 7.68 | – | –
3 | COc1cccc2c1-c1ccccc1C(c1ccccc1)O2 (stereo not given) | 5.00 | 5.72 | –
4 | COc1cccc2c1-c1ccc(NS(C)(=O)=O)c(Br)c1C(c1ccccc1)O2 (stereo not given) | – | 6.37 | pIC50 (Estrogen receptor): 5.64; pIC50 (Glucocorticoid receptor [3]): 6.28; pIC50 [4]: 6.34; pIC50 (Progesterone receptor): 5.00
5 | COc1cccc2c1-c1ccc(NS(C)(=O)=O)cc1C(c1ccc(Oc3ccccc3)cc1)O2 (stereo not given) | 7.20 | 6.07 | –
6 | COc1cccc2c1-c1ccc(NS(C)(=O)=O)cc1C(c1ccccc1)O2 (stereo not given) | – | 7.06 | pIC50 (Androgen receptor): 5.19; pIC50 (Estrogen receptor): < 5.00; pIC50 (Glucocorticoid receptor [5]): 7.72; pIC50 [4]: 4.64
7 | CCS(=O)(=O)Nc1ccc2c(c1)C(c1ccccc1)Oc1cccc(OC)c1-2 (stereo not given) | – | 6.60 | pIC50 (Glucocorticoid receptor [5]): 7.21
8 | COc1cccc2c1-c1ccc(NS(=O)(=O)c3ccccc3)cc1C(c1ccccc1)O2 (stereo not given) | – | 6.86 | pIC50 (Glucocorticoid receptor [6]): 6.84
9 | COc1cccc2c1-c1ccc(NS(C)(=O)=O)cc1C(c1ccsc1)O2 (stereo not given) | – | 7.37 | pIC50 (Glucocorticoid receptor [7]): 7.96
10 | COc1cccc2c1-c1ccc(NS(=O)(=O)c3cccs3)cc1C(c1ccccc1)O2 (stereo not given) | – | 7.03 | pIC50 (Glucocorticoid receptor [8]): 7.74
